Results pooled from the literature.
Compare with care: the assays were run in different laboratories.
Target: Phosphatidylinositol 4,5-bisphosphate 3-kinase catalytic subunit gamma isoform (PIK3CG, Homo sapiens, UniProt P48736)

SMILES	observed	mode	technique	concentration	quantity	result
CC1=C(C#N)[C@@H](c2ccc3[nH]nc(C)c3c2)C(C#N)=C(c2ccc(Cl)cc2)N1	cell-free assay		competition with immobilised ligand	1 µM	remaining binding	100%
Nc1ncnc2occ(-c3ccc(NC(=O)Nc4cc(C(F)(F)F)ccc4F)cc3)c12	cell-free assay	inhibitor		20 µM	remaining signal	54%
COc1cc(-c2cc(-c3ccc(N4CCNCC4)cc3)cnc2C)cc(OC)c1OC	enzyme activity	inhibitor		1 µM	inhibition	11%
C=CC(=O)Nc1cc(Nc2nccc(Nc3cc(Cl)c(F)cc3C(C)(C)O)n2)c(OC)cc1N1CC[C@@H](N(C)C)C1	enzyme activity	inhibitor		1 µM	inhibition	11%
COc1cc(Cl)c(C(=O)N[C@@H](CN[C@H]2CC[C@@H](N)CC2)Cc2ccc(C#N)cc2)cc1-c1ccc(CN[C@H](C)c2ccc(C)cc2)o1	enzyme activity	inhibitor		1 µM	remaining activity	102%
O=C(CSc1nc2nccnc2c(=O)n1CCc1ccccc1)Nc1ccccc1	enzyme activity	inhibitor		10 µM	inhibition	< 20%
CO[C@@H](C)c1c(Nc2ccc([C@@H](N(C)C(=O)C3CCS(=O)(=O)CC3)C(F)(F)F)cc2)cnc2cc(Cl)nn12	cell-free assay		competition with immobilised ligand	1 µM	remaining binding	87%
O=S(=O)(Nc1cc(Sc2ncn[nH]2)c(O)c2ccccc12)c1ccc(-c2ccccc2)cc1	enzyme activity	inhibitor		1 µM	remaining activity	≥ 75%
O=C(CSc1nc2nccnc2c(=O)n1CCc1ccccc1)Nc1nccs1	enzyme activity	inhibitor		10 µM	inhibition	9%
CS(=O)(=O)Nc1cc(-c2ccc3ncnc(Nc4ccc(F)c(Cl)c4)c3c2)cnc1Cl	enzyme activity	inhibitor	FRET	10 µM	inhibition	90 to 100%
Cc1cc(-n2nc(Cc3cc(F)cc(C(F)(F)F)c3)nc2C)ccc1C(N)=O	cell-free assay		competition with immobilised ligand	1 µM	remaining binding	79%
Cc1cnc(NC2CCOCC2)nc1-n1cnc(C(=O)NC(CN)c2cc(F)cc(Cl)c2)c1 (stereo not drawn)	enzyme activity	inhibitor	radiometric	1 µM	remaining activity	100%
